In publication PMC8612216 (Proceedings of the National Academy of Sciences of the …, 2021):

What was measured:
NFR5 ectodomain = biological target: T1, NFR5 ectodomain (Lotus japonicus, UniProt Q70KR1); test: BLI binding of NFR5 ectodomain; conditions: analyte 100 to 1.56 µM
T1 sequence (Q70KR1 29-242): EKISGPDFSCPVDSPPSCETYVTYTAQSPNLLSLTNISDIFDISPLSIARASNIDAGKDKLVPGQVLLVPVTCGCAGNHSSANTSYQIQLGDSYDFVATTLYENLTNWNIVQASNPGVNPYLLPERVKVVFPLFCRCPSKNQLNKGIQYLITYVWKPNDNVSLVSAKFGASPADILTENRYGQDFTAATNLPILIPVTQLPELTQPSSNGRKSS

[1] = biological target: T2, engineered LYS11 (ENG-LYS11) (Lotus japonicus, UniProt D3KTZ8); test: BLI binding of engineered LYS11 ectodomain; conditions: ENG-LYS11, analyte 100 to 1.56 µM
T2 sequence (D3KTZ8 28-247): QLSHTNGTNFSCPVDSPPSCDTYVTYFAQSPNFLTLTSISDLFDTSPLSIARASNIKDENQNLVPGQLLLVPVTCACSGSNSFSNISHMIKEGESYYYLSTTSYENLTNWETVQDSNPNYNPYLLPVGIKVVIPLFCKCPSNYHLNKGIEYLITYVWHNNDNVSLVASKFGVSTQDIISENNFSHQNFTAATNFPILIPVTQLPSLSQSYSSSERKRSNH

CERK1 = biological target: T3, CERK1 (Arabidopsis thaliana, UniProt A8R7E6); test: BLI kinetics of CERK1 ectodomain binding to chitin fragment
T3 sequence (A8R7E6 24-232 limits assumed): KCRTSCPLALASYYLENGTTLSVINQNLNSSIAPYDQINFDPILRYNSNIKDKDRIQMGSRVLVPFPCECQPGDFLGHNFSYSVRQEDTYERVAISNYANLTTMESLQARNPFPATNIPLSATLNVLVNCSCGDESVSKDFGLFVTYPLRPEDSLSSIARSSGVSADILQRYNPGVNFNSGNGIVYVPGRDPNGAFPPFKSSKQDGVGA

NFP = biological target: T4, NFP (Medicago truncatula, UniProt Q0GXS4); test: MST steady-state binding to fluorescently labeled NFP; conditions: ligand 0.6 to 20,000 nM, NFP 12.5 to 50 nM
T4 sequence (Q0GXS4 28-246): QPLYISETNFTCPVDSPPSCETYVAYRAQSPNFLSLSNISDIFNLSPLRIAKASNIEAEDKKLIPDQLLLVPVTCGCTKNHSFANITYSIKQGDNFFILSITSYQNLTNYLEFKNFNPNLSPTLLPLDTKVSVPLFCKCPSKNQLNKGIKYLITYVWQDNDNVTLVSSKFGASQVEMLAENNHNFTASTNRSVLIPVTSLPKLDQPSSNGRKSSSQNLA
Method in brief: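 Microscale thermophoresis using NHS blue dye-labelled NFP ectodomain (insect cell-expressed) held at a constant 12.5–50 nM. Ligands were S. meliloti succinoglycan (EPS-I) and maltodextrin, each titrated from 0.6 to 20,000 nM. Steady-state binding signal was recorded.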

Kd (NFR5 ectodomain)	Kd [1]	binding kinetics (CERK1)	binding to NFP (NFP)	Compound
does not bind	completely lost the ability to bind	fast association and dissociation rates		N[C@H]1[C@H](O[C@H]2[C@H](O)[C@@H](N)[C@H](O[C@H]3[C@H](O)[C@@H](N)[C@H](O[C@H]4[C@H](O)[C@@H](N)[C@H](O[C@H]5[C@H](O)[C@@H](N)C(O)O[C@@H]5CO)O[C@@H]4CO)O[C@@H]3CO)O[C@@H]2CO)O[C@H](CO)[C@@H](O)[C@@H]1O (some centres unmarked) [CO5, chitopentaose]
			unable to bind	maltodextrin
			unable to bind	S. meliloti succinoglycan [EPS-I]
